p97 ATPase inh = inhibitors of human p97 ATPase; recombinant p97 ATPase, Kinase-Glo ATP luminescence, 3 h; inhibition, % at 8 µM; hit rate 0.42% among 220,000; in the data active means inhibition above about 15%;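 further: 0% = DMSO vehicle and 100% = wells lacking enzyme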
Runt-CBFb FRET = blocks binding of human RUNX1 Runt domain to CBFb. inhibition, % at 20 µM. hit rate 0.46% among 220,000. Cerulean-Runt/Venus-CBFb FRET ratio 530/480, 1 h. AID 1496;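 active means inhibition over about 50% at 20 µM in the single-dose screen, limit read from the data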;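 further: 0% = DMSO wells and 100% = excess unlabeled CBFb competitor control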
Target sequence (Q01196 whole entry, looked up, the tested form may be a part): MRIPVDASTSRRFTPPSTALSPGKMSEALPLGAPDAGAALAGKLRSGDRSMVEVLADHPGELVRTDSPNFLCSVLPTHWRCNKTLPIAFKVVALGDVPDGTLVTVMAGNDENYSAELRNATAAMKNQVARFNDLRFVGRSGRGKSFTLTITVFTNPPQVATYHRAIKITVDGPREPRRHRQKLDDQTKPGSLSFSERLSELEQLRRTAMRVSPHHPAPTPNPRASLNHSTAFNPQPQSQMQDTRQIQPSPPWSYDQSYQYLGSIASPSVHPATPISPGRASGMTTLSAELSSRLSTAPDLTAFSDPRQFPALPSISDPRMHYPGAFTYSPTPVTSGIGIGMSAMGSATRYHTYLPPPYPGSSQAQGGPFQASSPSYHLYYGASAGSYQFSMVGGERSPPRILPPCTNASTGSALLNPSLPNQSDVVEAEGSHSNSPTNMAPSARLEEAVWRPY
Target sequence (Q13951 whole entry, looked up, the tested form may be a part): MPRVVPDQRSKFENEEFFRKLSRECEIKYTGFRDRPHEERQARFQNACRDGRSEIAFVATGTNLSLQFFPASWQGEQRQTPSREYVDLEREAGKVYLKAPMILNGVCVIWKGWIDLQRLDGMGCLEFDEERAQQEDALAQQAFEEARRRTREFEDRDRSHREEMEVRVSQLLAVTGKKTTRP
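Assay system: Cerulean-tagged RUNX1 Runt domain (FRET donor) fusion protein / Amount: 100 nM each of Venus-CBFb and Cerulean-Runt domain / Medium: Tris buffer pH 7.5 with salts and BSA / Also added: Venus-CBFb 100 nM / Schedule: 1 h complex formation plus 1 h compound treatment, room temperature / Signal: FRET fluorescence / Read-out: loss of energy transfer signal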
TbHK1 inh = T. brucei hexokinase 1 inhibition; AID 1430; inhibition, % at 10 µM; hit rate 0.11% among 220,000; recombinant TbHK1, G6PDH-coupled NADH A340;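 active means inhibition of 50% or more in the single-dose primary screen; inactive means inhibition below 50%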
RanGTP-Imp inh = disruptors of Ran-importin-beta complex formation – biochemical, FRET, CFP-Ran, YFP-importin-beta, homogeneous, primary screen. cell-free CFP-Ran/YFP-importin-beta FRET ratio. inhibition, % (test concentration not listed). hit rate 1.1% among 300,000. AID 2216;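 active means more than half of the replicate wells show a fall in the fluorescence ratio signal beyond about 16%, limit read from the data, passing the limit was not always enough; inconclusive means exactly half of the replicate wells pass the set limit; inactive means fewer than half of replicates pass the limit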;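 further: 0% = DMSO wells and 100% = Ran loaded with GDP instead of GTP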
Hck Nef HTS = inhibitors of human Hck kinase activated by Nef. hit rate 0.68% among 220,000. AID 463187. P08631. Recombinant Hck-YEEI plus Nef, Z-Lyte FRET kinase assay. inhibition, % at 20 µM;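 active means Hck-Nef kinase inhibition above about 50%, limit read from the data; inactive means inhibition below that limit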;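 further: 0% = DMSO with Hck plus Nef and 100% = Hck alone without Nef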
Runt-SMMHC FRET = inhibitors of human RUNX1 Runt domain binding to CBFb-SMMHC; inhibition, % at 20 µM; Cerulean-Runt/Venus-CBFb-SMMHC FRET ratio 530/480, 1 h; hit rate 0.74% among 220,000; Q01196+Q13951;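 active means mean inhibition across duplicate retests at 20 µM reaching about 50%, limit read from the data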;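 further: 0% = DMSO wells and 100% = wells with excess untagged CBFb-SMMHC; inhibitors lower the FRET ratio by blocking Runt binding to CBFb-SMMHC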
Active calls of the source: *. Rows were chosen to be rich in hits. Some 2.1% of all compounds tested hit in one or more screens of this group.

Screening O=C1C=CC(=O)N1c1cccc(-c2ccccc2)c1 returned p97 ATPase inh -5, Runt-CBFb FRET 38, TbHK1 inh 8, RanGTP-Imp inh -2, Hck Nef HTS -38 and Runt-SMMHC FRET 73*.
For CC(C)CCn1c(COc2ccccc2)n[nH]c1=S the results were p97 ATPase inh 1, Runt-CBFb FRET 4, TbHK1 inh 4, RanGTP-Imp inh 7, Hck Nef HTS 33 and Runt-SMMHC FRET 7.
CCc1ccc(/C=C2\Oc3cc(OS(C)(=O)=O)ccc3C2=O)cc1 was read as p97 ATPase inh -2, Runt-CBFb FRET -8, TbHK1 inh -21, RanGTP-Imp inh 3, Hck Nef HTS 1 and Runt-SMMHC FRET -6.
For Cc1ccc(OC(=O)c2ccc(N3CCOCC3)c([N+](=O)[O-])c2)cc1 the results were p97 ATPase inh 2, Runt-CBFb FRET -3, TbHK1 inh 1, RanGTP-Imp inh 4, Hck Nef HTS 1 and Runt-SMMHC FRET -5.
`Cc1c(C(=O)O)cccc1-n1c(C)cc(/C=N/Nc2ccc([N+](=O)[O-])cn2)c1C` gave p97 ATPase inh 4, Runt-CBFb FRET -9, TbHK1 inh -6, RanGTP-Imp inh 3, Hck Nef HTS 62* and Runt-SMMHC FRET -18.
For Cc1cccc(N2C(=O)C(Cc3ccccc3)NC2=S)c1 (stereo unspecified) the results were p97 ATPase inh 4, Runt-CBFb FRET 1, TbHK1 inh 4, RanGTP-Imp inh 3, Hck Nef HTS 0 and Runt-SMMHC FRET -2.
For COc1ccc(/C=C2\CCCC3C2=NN(C(=O)CSc2n[nH]c(N)n2)C3c2ccc(OC)cc2)cc1 (stereo unspecified) the results were p97 ATPase inh 15*, Runt-CBFb FRET -3, TbHK1 inh -10, RanGTP-Imp inh -5, Hck Nef HTS 21 and Runt-SMMHC FRET 1.
Screening C=CCn1cc(/C=N/NC(=O)COc2cccc3cccnc23)c2ccccc21 returned p97 ATPase inh 2, Runt-CBFb FRET -4, TbHK1 inh -11, RanGTP-Imp inh -1, Hck Nef HTS 71* and Runt-SMMHC FRET -5.
CSc1ccc(CNCCCN(C)C)cc1 was read as p97 ATPase inh 4, Runt-CBFb FRET 1, TbHK1 inh -4, RanGTP-Imp inh 3, Hck Nef HTS 5 and Runt-SMMHC FRET -1.
COc1cc2ccccc2nn1 was read as p97 ATPase inh -2, Runt-CBFb FRET 10, TbHK1 inh 3, RanGTP-Imp inh 65*, Hck Nef HTS -31 and Runt-SMMHC FRET 82*.
`COC(=O)C1=CN(C2CC2)C=C(C(=O)OC)C1c1ccc(C(=O)OC)cc1` gave p97 ATPase inh -1, Runt-CBFb FRET 107*, TbHK1 inh -4, RanGTP-Imp inh 52*, Hck Nef HTS 22 and Runt-SMMHC FRET 60*.
For CN(C#N)c1nc(Cl)nc(Nc2cccc(Cl)c2)n1 the results were p97 ATPase inh 15*, Runt-CBFb FRET 4, TbHK1 inh -2, RanGTP-Imp inh -2, Hck Nef HTS 0 and Runt-SMMHC FRET 4.
`COCCCNC(=O)CCSc1ccc(C)cc1` gave p97 ATPase inh -8, Runt-CBFb FRET -1, TbHK1 inh -1, RanGTP-Imp inh 0, Hck Nef HTS -1 and Runt-SMMHC FRET 1.
For COC(=O)c1c(C(=O)OC)c2ccccn2c1C(=O)c1ccccc1 the results were RanGTP-Imp inh 1.
For N#CC(C(=O)NCc1ccccc1)c1nc2ccccc2nc1N1CCCC1 (stereo unspecified) the results were p97 ATPase inh 6, Runt-CBFb FRET 32, TbHK1 inh -4, RanGTP-Imp inh 35*, Hck Nef HTS -2 and Runt-SMMHC FRET 66*.
For O=C(O)c1ccc(-c2noc(-c3ccc(F)cc3)n2)cc1 the results were RanGTP-Imp inh 0.
For Cc1[nH]n(-c2ccccc2)c(=O)c1/C=N/NC(=O)c1ccccc1F the results were RanGTP-Imp inh 0.
For COc1ccc(-c2coc3cc(O)cc(O)c3c2=O)cc1 the results were p97 ATPase inh 4, Runt-CBFb FRET -4, TbHK1 inh -14, RanGTP-Imp inh inconclusive, Hck Nef HTS 2 and Runt-SMMHC FRET -2.
`Cc1ccccc1N=Cc1c(O)n(-c2nccs2)c(=O)c2ccccc12` gave p97 ATPase inh -2, Runt-CBFb FRET -45, TbHK1 inh -5, RanGTP-Imp inh inconclusive, Hck Nef HTS 3 and Runt-SMMHC FRET -61.
`CCn1nc(NC(=O)c2ccco2)c2cc3cc(C)ccc3nc21` gave p97 ATPase inh 0, Runt-CBFb FRET 39, TbHK1 inh -7, RanGTP-Imp inh 54*, Hck Nef HTS -10 and Runt-SMMHC FRET 84*.
Cc1cc(/C=C2\SC(=S)N(Cc3ccco3)C2=O)c(C)n1-c1ccccc1 was read as p97 ATPase inh 5, Runt-CBFb FRET -19, TbHK1 inh -11, RanGTP-Imp inh 21*, Hck Nef HTS 1 and Runt-SMMHC FRET -106.
For CCc1ccc(/C=C2\Oc3c(ccc(O)c3CN3CCN(CCO)CC3)C2=O)cc1 the results were p97 ATPase inh 4, Runt-CBFb FRET 12, TbHK1 inh -37, RanGTP-Imp inh 12, Hck Nef HTS -21 and Runt-SMMHC FRET 81*.
For O=C(O)CC1NC(=O)N(c2ccccc2)C1=O (stereo unspecified) the results were p97 ATPase inh -2, Runt-CBFb FRET -3, TbHK1 inh -1, RanGTP-Imp inh 45*, Hck Nef HTS -10 and Runt-SMMHC FRET -6.
COCC1CCN(Cc2c(C(=O)N3CCN(C4CCCCC4)CC3)nc3ccccn23)C1 (stereo unspecified) was read as RanGTP-Imp inh 111*.
Screening CN(C)C(=O)[C@H]1C[C@H]1[C@@H](O)[C@H](CO)NC(=O)[C@H](Cc1ccccc1)NC(=O)OC(C)(C)C returned RanGTP-Imp inh 0.
Screening CCCCn1nc(NC(=O)c2cccs2)c2cc3cc(OC)ccc3nc21 returned p97 ATPase inh 5, Runt-CBFb FRET 67*, TbHK1 inh 22, RanGTP-Imp inh 129*, Hck Nef HTS 37 and Runt-SMMHC FRET 78*.
`C=CCn1c(N)c(C(=O)NCC2CCCO2)c2nc3ccccc3nc21` (stereo unspecified) gave p97 ATPase inh -2, Runt-CBFb FRET 4, TbHK1 inh -14, RanGTP-Imp inh 107*, Hck Nef HTS 55* and Runt-SMMHC FRET 46.
`COc1ccc(C(=O)Nc2nnc(CC(=O)N/N=C/c3ccc(O)cc3O)s2)cc1` gave RanGTP-Imp inh 108*.

Screening results (PubChem)
